Results from PubChem BioAssay.
Calls of active or inactive are those of the source.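 How the source made its calls, unless noted: active means viability at or below 10% of carrier control in both of two separate runs; inconclusive means viability at or below 10% in only one of the two runs; inactive means the rest.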

What was measured:
[1] = Her2 expression decrease, cell viability multiplex – SKBR3 breast tumor cells, AlphaScreen, ATP viability, primary screen (AID 461;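 active means Her2 level under about 52% in both replicate screens, with viability over 70% of control, limit read from the data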;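 on Her2 level: lower value means less Her2 protein in the cells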;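 on viability: percent of carrier control wells set as 100% viability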); settings: SKBR3 Her2 protein level, 18-24 h, measured here: SKBR3 viability, ATP luminescence, at 10 µM
[2] = target: Receptor tyrosine-protein kinase erbB-2 (Homo sapiens) (UniProt P04626); experiment: as above; settings: 18-24 h, at 10 µM, stronger effect = lower value
[3] = reduced viability of SK-BR-3 breast cancer cells – cell-based, 24 h, human, pilot screen (AID 572); settings: SK-BR-3 viability, CellTiter-Glo luminescence, at 10 µM, stronger effect = lower value;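 further: compound exposure lasted between 18 and 24 h rather than exactly 24 h; 100% = carrier-treated control wells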
[4] = HUVEC growth inhibition – cell-based, human, primary screen (AID 575;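 active means viability at or below 30% in both replicate assays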;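 further: 100% = median of untreated cell wells with 0.1% DMSO on each plate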); settings: HUVEC proliferation, CellTiter-Glo luminescence, 72 h; at 10 µM; stronger effect = lower value
How it was run: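 Assay system: Primary human umbilical vein endothelial cells | Quantity: 1250 cells per well | Medium: Supplemented EBM, 2% fetal bovine serum | Detection: CellTiter-Glo luminescence measuring cellular ATP | Read-out: % viability vs DMSO wells | Plate: Collagen-coated 384-well format | Times: 72 h exposure, 37 °C, 5% CO2, 30 min RT equilibration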

[5] = H69AR cell proliferation blockers – human, duplicate replicates, primary screen (AID 580;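 active means viability at or under a set limit in both replicates, limit being median viability minus 3 SD, cut at about 48% in these data, passing the limit was not always enough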;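 further: 100% = mean luminescence of untreated wells and 0% = no signal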); settings: H69AR lung tumor cells viability, ATP luminescence, 72 h; at 10 µM; stronger effect = lower value
[6] = MRP1 drug-resistance reversers in H69AR cells – cell-based, doxorubicin co-treatment, pilot screen (AID 601;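 active means viability loss from added drug above about 55%, and viability with drug at most 40%, in both replicates, limit read from the data, passing the limit was not always enough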); settings: CellTiter-Glo, 72 h, at 10 µM; for differential viability (reversal): stronger effect = higher value
[7] = yeast transport mutant growth inhibition pilot in 384-well plates, post-Golgi transport modulator project (AID 636; in the data active means inhibition above about 31%); settings: absorbance 615 nm, about 18 h, stronger effect = higher value
[8] = growth suppression of yeast trafficking mutant, preliminary HTS, modulators of trafficking downstream of Golgi apparatus project, 1536-format plate, OD 615 nm (AID 637; in the data active means inhibition above about 30%); settings: yeast transport mutant growth, absorbance 615 nm, 18 h; stronger effect = higher value
[9] = H69AR cells + 2 uM doxorubicin, measured here: viability with 2 uM doxorubicin, stronger effect = lower value
[10] = H69AR cells, compound alone cytotoxicity

Sequence of Receptor tyrosine-protein kinase erbB-2 (Homo sapiens) (P04626 whole entry, looked up): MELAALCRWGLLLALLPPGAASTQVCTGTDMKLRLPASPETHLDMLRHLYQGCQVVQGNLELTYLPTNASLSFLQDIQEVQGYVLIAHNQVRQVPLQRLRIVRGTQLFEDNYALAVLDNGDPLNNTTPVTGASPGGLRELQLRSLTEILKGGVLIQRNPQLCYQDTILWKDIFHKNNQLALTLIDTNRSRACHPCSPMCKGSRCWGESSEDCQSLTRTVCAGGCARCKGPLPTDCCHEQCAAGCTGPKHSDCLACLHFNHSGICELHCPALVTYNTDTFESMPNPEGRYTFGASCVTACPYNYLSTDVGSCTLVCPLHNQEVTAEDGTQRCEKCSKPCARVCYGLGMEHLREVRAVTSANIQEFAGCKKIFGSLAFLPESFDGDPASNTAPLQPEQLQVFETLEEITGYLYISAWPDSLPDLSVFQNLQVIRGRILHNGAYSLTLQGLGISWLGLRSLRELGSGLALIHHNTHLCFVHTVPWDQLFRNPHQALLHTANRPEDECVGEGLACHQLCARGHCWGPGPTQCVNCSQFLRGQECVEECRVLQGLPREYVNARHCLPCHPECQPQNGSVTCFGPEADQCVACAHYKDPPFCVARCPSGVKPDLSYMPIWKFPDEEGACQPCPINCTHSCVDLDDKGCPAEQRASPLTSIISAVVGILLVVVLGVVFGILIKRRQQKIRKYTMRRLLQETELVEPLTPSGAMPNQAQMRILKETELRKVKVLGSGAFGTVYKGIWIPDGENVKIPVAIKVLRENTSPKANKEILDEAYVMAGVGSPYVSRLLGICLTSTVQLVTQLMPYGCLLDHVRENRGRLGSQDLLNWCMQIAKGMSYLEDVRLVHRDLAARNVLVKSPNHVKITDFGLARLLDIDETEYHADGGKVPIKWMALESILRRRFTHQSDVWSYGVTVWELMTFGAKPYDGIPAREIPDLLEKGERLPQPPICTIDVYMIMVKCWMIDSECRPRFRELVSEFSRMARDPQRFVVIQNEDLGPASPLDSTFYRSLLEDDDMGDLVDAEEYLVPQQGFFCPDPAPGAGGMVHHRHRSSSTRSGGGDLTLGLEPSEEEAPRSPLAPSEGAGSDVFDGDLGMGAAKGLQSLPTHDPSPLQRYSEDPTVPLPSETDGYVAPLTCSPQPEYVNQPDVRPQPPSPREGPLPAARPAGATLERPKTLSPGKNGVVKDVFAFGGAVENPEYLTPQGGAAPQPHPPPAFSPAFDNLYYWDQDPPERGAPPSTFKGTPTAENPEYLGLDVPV

Compound	viability [1] [%]	Her2 level [2]	viability [3]	viability [4]	viability [5]	differential viability (reversal) ([6]; H69AR cells + 2 uM doxorubicin)	viability [6, 9] [%]	viability [6, 10] [%]	inhibition [7]	inhibition [8]
COC(=O)c1cc(Oc2ccc(C(=O)OC)cc2N)cc(C(=O)OC)c1	95	100% (inactive)	95% (inactive)	99.1% (inactive)	96.5% (inactive)	-2.62% (inactive)	99.2	96.5	-1.32% (inactive)	-5.82% (inactive)
CC(NC(=O)NCCCC(=O)O)(C(F)(F)F)C(F)(F)F	104	82% (inactive)	104% (inactive)	97.6% (inactive)	105% (inactive)	8.72% (inactive)	96.5	105	-7.53% (inactive)	1.59% (inactive)
C=CCn1c(SCc2ccc3nonc3c2)nnc1-c1cccs1	84	79.5% (inactive)	84% (inactive)	85.8% (inactive)	87.3% (inactive)	2.61% (inactive)	84.7	87.3	-5.47% (inactive)	0.98% (inactive)
CCOC(=O)c1c(C)n(C)c2ccc(O)c(S(=O)(=O)c3ccccc3)c12	91.5	80.5% (inactive)	91.5% (inactive)	103% (inactive)	87.9% (inactive)	-1.07% (inactive)	88.9	87.9	-6.4% (inactive)	-1.31% (inactive)
Cn1c(=O)[nH]c(=O)c2c1nc(N1CCCCCC1)n2CCCSc1nc2ccccc2o1	84.5	80% (inactive)	84.5% (inactive)	66.4% (inactive)	80.7% (inactive)	37% (inactive)	43.7	80.7	-5.68% (inactive)	3.97% (inactive)
CCOC(=O)c1[nH]c(C)c(C(=O)Nc2ccccc2C)c1C	79.5	85% (inactive)	79.5% (inactive)	60.8% (inactive)	19.3% (active)	-46.6% (inactive)	65.9	19.3	-0.9% (inactive)	3.67% (inactive)
Cc1cc(C)nc(N2CCC(C(=O)Nc3ccc4c(c3)CCC4)CC2)n1	81.5	85% (inactive)	81.5% (inactive)	54.9% (inactive)	103% (inactive)	7.34% (inactive)	96	103	-4.74% (inactive)	-2.67% (inactive)
COc1ccccc1CNS(=O)(=O)c1cccc(S(=O)(=O)N2CCOCC2)c1	91.5	101% (inactive)	91.5% (inactive)	81.6% (inactive)	91.7% (inactive)	3.38% (inactive)	88.3	91.7	-3.2% (inactive)	-1.48% (inactive)
Cc1nn(C)cc1/C=N/O	100	105% (inactive)	100% (inactive)	95.8% (inactive)	104% (inactive)	7.1% (inactive)	96.5	104	-7.47% (inactive)	1.45% (inactive)
Cc1cncn1CCc1nc2c3ccccc3nc(=S)n2[nH]1	110	88.5% (inactive)	110% (inactive)	89.2% (inactive)	88.8% (inactive)	-4.09% (inactive)	92.9	88.8	-3.68% (inactive)	-4.13% (inactive)
C/C(CC(O)(/C=N/O)c1ccccc1)=N\O (stereo not given)	86	91.5% (inactive)	86% (inactive)	107% (inactive)	94% (inactive)	2.94% (inactive)	91.1	94	-0.26% (inactive)	3.77% (inactive)
CC(C)=CCSc1nnc(CCNC(=O)OC(C)(C)C)o1	96	85.5% (inactive)	96% (inactive)	87.2% (inactive)	96.6% (inactive)	17.2% (inactive)	79.3	96.6	-4.8% (inactive)	16.6% (inactive)
O=C1CN(C(=O)COC(=O)C23CC4CC(CC(O)(C4)C2)C3)c2ccccc2N1	115	85.5% (inactive)	115% (inactive)	104% (inactive)	96.6% (inactive)	10.6% (inactive)	86.1	96.6	-7.97% (inactive)	3.65% (inactive)
CC(C)[C@H](NC(=O)NCc1ccc(Cl)cc1)C(=O)O	86	77% (inactive)	86% (inactive)	89.1% (inactive)	103% (inactive)	11.2% (inactive)	91.9	103	-4% (inactive)	-4.75% (inactive)
COc1ccc(CNC(=O)Cn2nc(C(F)(F)F)c3c2CCC3)cc1	89.5	91.5% (inactive)	89.5% (inactive)	103% (inactive)	99.5% (inactive)	11.9% (inactive)	87.6	99.5	-6.13% (inactive)	5.74% (inactive)
COc1cccc(C2CC(c3ccccc3)n3ncnc3N2)c1 (stereo not given)	87	112% (inactive)	87% (inactive)	93.5% (inactive)	90.2% (inactive)	10.2% (inactive)	80	90.2	2.82% (inactive)	3.67% (inactive)
O=C(OCc1cccs1)c1ccccc1NS(=O)(=O)c1ccc2c(c1)OCCO2	91.5	94% (inactive)	91.5% (inactive)	121% (inactive)	102% (inactive)	15.6% (inactive)	86.7	102	-3.95% (inactive)	5.74% (inactive)
COc1ccccc1-c1cc(C(=O)Nc2cc(C)nn2-c2ccccc2)no1	89	81.5% (inactive)	89% (inactive)	61% (inactive)	15.5% (active)	-33.6% (inactive)	49.1	15.5	7.84% (inactive)	-3.11% (inactive)
COc1ccc(S(=O)(=O)Cc2ccc(C(=O)N3CCN(Cc4ccccc4)CC3)o2)cc1	86.5	102% (inactive)	86.5% (inactive)	95% (inactive)	84.9% (inactive)	-0.78% (inactive)	85.6	84.9	-1.41% (inactive)	0.5% (inactive)
Cc1onc(-c2ccccc2)c1C(=O)N1CCN(C(=O)c2ccco2)CC1	98	98.5% (inactive)	98% (inactive)	101% (inactive)	88.4% (inactive)	-2.1% (inactive)	90.5	88.4	-6.67% (inactive)	5.32% (inactive)
CCOc1cc2[nH]c(=S)n(CC3CCCO3)c(=O)c2cc1OCC (stereo not given)	105	103% (inactive)	105% (inactive)	88.3% (inactive)	87.8% (inactive)	7.12% (inactive)	80.7	87.8	-4.46% (inactive)	-3.77% (inactive)
O=C1CSC(c2cn(-c3ccccc3)nc2-c2cccs2)N1CC1CCCO1 (stereo not given)	102	90% (inactive)	102% (inactive)	71.9% (inactive)	95.7% (inactive)	-0.73% (inactive)	96.4	95.7	-2.11% (inactive)	2.58% (inactive)
O=S(=O)(Nc1cccnc1)c1ccc2c(c1)OCCO2	91.5	92% (inactive)	91.5% (inactive)	99.7% (inactive)	104% (inactive)	12.1% (inactive)	91.9	104	-6.97% (inactive)	3.17% (inactive)
O=C(COc1ccccc1Cl)OCC(=O)N1CCN(S(=O)(=O)c2ccccc2)CC1	101	85% (inactive)	101% (inactive)	89.4% (inactive)	87.4% (inactive)	-1.84% (inactive)	89.2	87.4	-6.13% (inactive)	-2.79% (inactive)
Cn1c(=O)c(C(=S)NC(=O)C2CC2)c(N)n(Cc2ccccc2)c1=O	70.5	74.5% (inactive)	70.5% (inactive)	59.9% (inactive)	78.1% (inactive)	-6.6% (inactive)	84.7	78.1	-1.05% (inactive)	-3.65% (inactive)
O=C(O)c1ccccc1C(=O)Nc1ccccc1	121	124% (inactive)	121% (inactive)	103% (inactive)	105% (inactive)	12.1% (inactive)	92.8	105	-6.97% (inactive)	-2.13% (inactive)
COc1cc(C(Nc2ccc3c(c2)OCO3)C(=O)NC2CCCCC2)cc(OC)c1OC (stereo not given)	74.5	75% (inactive)	74.5% (inactive)	94.2% (inactive)	93% (inactive)	-6.39% (inactive)	99.4	93	-4.32% (inactive)	7.94% (inactive)
Cc1cc(=O)[nH]c(SCC(=O)NCc2ccco2)n1	95	106% (inactive)	95% (inactive)	88.6% (inactive)	94.6% (inactive)	-5.85% (inactive)	100	94.6	-5.48% (inactive)	-2.38% (inactive)
